Compound activity: PubChem, several laboratories
Rows were chosen to be rich in hits. Some 4.4% of all compounds tested hit in one or more screens of this group.
AI-2 QS modul: Vibrio harveyi AI-2 quorum sensing modulation | Vibrio harveyi JMH597 AI-2 luminescence/OD600 ratio, 9 h; active compounds read low; strain lacks LuxN and CqsS sensors; 0 = neutral-control median | activity change, % at 7.5 µM | 0.4% of 300,000 active; in the data active = activity change below about -75%, passing the limit was not always enough;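 also: luminescence divided by OD600 gain over 9 h not by final OD600 alone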
TbMetRS inhib: Trypanosoma brucei MetRS inhibition; purified T. brucei MetRS, ATP depletion, Kinase-Glo luminescence; inhibition, % at 11.9 µM; 0.4% of 360,000 active; AID 624268;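 active = inhibition above a per-plate cutoff of the control wells' mean inhibition plus 3 SD, cut at about 5.5% in these data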
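technique = Kinase-Glo luminescence, ATP depletion format | system = purified MetRS (methionyl-tRNA synthetase) enzyme from Trypanosoma brucei | timing = 15 min preincubation, 2 h reaction, all 25 °C | evaluation = percent inhibition versus plate control medians | dosing = single dose, 11.9 µM final nominal, 0.9% final DMSO | also added = substrates ATP, L-methionine and bulk Escherichia coli tRNA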
MsrA inhibitor: inhibits bovine methionine sulfoxide reductase A. purified bovine MsrA, absorbance read-out. inhibition, % at 15.5 µM. 0.75% of 360,000 active. AID 651718; in the data active = inhibition above about 4.5%
AHR activator: human AHR activation; AHR-responsive luciferase reporter cells, luminescence; activation, % at 5 µM; AID 2796; P35869; 2.5% of 320,000 active; in the data active = activation above about 47%
Target sequence (P35869 whole entry, looked up): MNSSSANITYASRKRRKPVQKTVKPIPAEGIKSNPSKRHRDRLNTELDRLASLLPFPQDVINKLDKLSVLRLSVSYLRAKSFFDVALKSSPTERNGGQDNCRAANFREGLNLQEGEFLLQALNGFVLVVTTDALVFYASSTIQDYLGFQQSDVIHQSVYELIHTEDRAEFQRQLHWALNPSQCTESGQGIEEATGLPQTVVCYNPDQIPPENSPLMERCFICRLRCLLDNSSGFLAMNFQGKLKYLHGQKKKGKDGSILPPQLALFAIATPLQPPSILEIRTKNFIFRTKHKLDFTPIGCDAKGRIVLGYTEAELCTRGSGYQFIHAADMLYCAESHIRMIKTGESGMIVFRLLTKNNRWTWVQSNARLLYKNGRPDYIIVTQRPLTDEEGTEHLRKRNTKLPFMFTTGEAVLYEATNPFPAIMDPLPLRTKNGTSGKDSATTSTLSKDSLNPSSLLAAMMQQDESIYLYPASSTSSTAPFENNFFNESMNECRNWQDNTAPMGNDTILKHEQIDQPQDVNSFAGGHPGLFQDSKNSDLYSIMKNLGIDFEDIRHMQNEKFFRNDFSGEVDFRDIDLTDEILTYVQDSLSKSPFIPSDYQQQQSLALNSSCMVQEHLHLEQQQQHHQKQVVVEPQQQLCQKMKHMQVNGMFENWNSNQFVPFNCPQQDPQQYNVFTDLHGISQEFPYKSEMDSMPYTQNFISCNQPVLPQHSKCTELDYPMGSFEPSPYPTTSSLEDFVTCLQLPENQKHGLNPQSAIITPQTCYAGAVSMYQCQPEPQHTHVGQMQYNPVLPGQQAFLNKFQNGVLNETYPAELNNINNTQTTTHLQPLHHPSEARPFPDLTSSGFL
bovine MsrA act: activators of bovine methionine sulfoxide reductase A; purified bovine MsrA, absorbance read-out; activation, % at 10.6 µM; 0.3% of 360,000 active; AID 602163; in the data active = activation above about 7.5%
m5-HT2A agonist: mouse HTR2A agonism via beta-arrestin recruitment; 0.66% of 360,000 active; activation, % at 7.6 µM; CHO-K1 mHTR2A beta-arrestin complementation, luminescence; percent of 30 µM serotonin response;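 active = activation above a run cutoff, the mean activation of all tested compounds plus 3 SD, cut at about 14% in these data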
MOR ag counter: activates human mu opioid receptor in HTR2A counterscreen; shares compounds with m5-HT2A agonist; U2OS OPRM1 beta-arrestin PathHunter, luminescence; DMSO 0%, DAMGO 9.3 µM 100%; activation, % at 9.3 µM; 5.3% of 2,300 active; AID 624380;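 active = mean activation above the mean of DMSO-only wells plus 3 SD, cut at about 0.5% in these data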
m5-HT2A ag conf: confirmation of mouse HTR2A serotonin receptor agonists | shares compounds with m5-HT2A agonist | CHO-K1 PathHunter beta-arrestin recruitment, luminescence; DMSO 0%, 30 µM serotonin 100% | activation, % at 7.6 µM | 19% of 2,300 active | AID 624381;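 active = mean activation across triplicates above the hit threshold derived in the original primary screen, cut at about 15% in these data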
Of the large screens only hits and unclear results are named; the others gave an inactive call (follow-up assays come after a bar, where shown).

CC(=O)c1ccc(N2CCN(C(=O)c3cc(-c4ccncc4)nc4ccc(Cl)cc34)CC2)cc1	m5-HT2A agonist 14.8 | MOR ag counter inactive | m5-HT2A ag conf inactive
CC(=O)c1ccc(N2CCN(C(=O)C3CCN(S(=O)(=O)c4ccc5c(c4)CC(C)N5C(C)=O)CC3)CC2)cc1 (centres undefined)	m5-HT2A agonist 16 (no result: AI-2 QS modul) | MOR ag counter inactive | m5-HT2A ag conf inactive
Cn1c(/C(C#N)=C(\O)c2cc(Cl)sc2Cl)nc2ccccc21	none
CCCN1CCN(CCCNC(=O)c2ccc3nc(N4CCC(C)CC4)sc3c2)CC1	none
COc1cc(/C=C2\C(=N)N3N=C(S(C)(=O)=O)SC3=NC2=O)ccc1OCCOc1ccc(C)cc1	m5-HT2A agonist 16 | MOR ag counter inactive | m5-HT2A ag conf inactive
CC1(OC(=O)C2CCCC2)C(=O)C=C2C=C(c3ccsc3)N(C3CC3)C=C2C1=O (centres undefined)	m5-HT2A agonist 14.8 | MOR ag counter inactive | m5-HT2A ag conf inactive
C=C(C)C(=O)Nc1nnc(-c2cccs2)s1	none
O=C(Nc1ccc(F)cc1F)c1cncc(Br)c1	none
COc1ccc(S(=O)(=O)NCC2CCCN(C(=O)c3cccnc3C)C2)cc1 (centres undefined)	m5-HT2A agonist 15 | MOR ag counter inactive | m5-HT2A ag conf inactive
COCCNc1nc(Nc2ccc(F)cc2)c2sccc2n1	none (no result: AI-2 QS modul, AHR activator)
CCCNC(=O)CCn1c(=S)oc2ccccc21	none
COc1cccc(CNC(=O)c2nnn(CC(=O)Nc3cccc(C)c3)c2N)c1	m5-HT2A agonist 17.6 | MOR ag counter inactive | m5-HT2A ag conf inactive
NS(=O)(=O)c1cccc(NC(=O)CSc2nnc(NC3CC3)s2)c1	none (no result: AI-2 QS modul, AHR activator)
O=C(/C=C/c1ccc([N+](=O)[O-])cc1)N1CCN(S(=O)(=O)c2ccccc2)CC1	m5-HT2A agonist 17.6 (no result: AI-2 QS modul) | MOR ag counter inactive | m5-HT2A ag conf inactive
CCOC(=O)C1(C)Oc2ccccc2C(C(=O)OC)=C1C(=O)OC (centres undefined)	m5-HT2A agonist 19.7 (no result: AI-2 QS modul, AHR activator) | MOR ag counter inactive | m5-HT2A ag conf inactive
COC(CNC(=O)C(=O)Nc1cc2c3c(c1)CCN3C(=O)CC2)OC	none
Cc1ccc(CN2CC(N3CCN(Cc4cccc(C)c4)CC3)CS2(=O)=O)cc1 (centres undefined)	m5-HT2A agonist 31 (no result: AI-2 QS modul, AHR activator) | MOR ag counter inactive | m5-HT2A ag conf inactive
COc1ccc(C(=O)/C=C2/C(=O)Nc3ccccc32)c(OC)c1	none
CCOc1ccc(CCNC(=O)c2cc(=O)[nH]c3ccc(S(=O)(=O)N(CC)CC)cc23)cc1OCC	m5-HT2A agonist 17 | MOR ag counter inactive | m5-HT2A ag conf inactive
CC1CCN(c2nc3c(c(=O)[nH]c(=O)n3C)n2CCSc2ncccn2)CC1	m5-HT2A agonist 60.1 (no result: AI-2 QS modul, AHR activator) | MOR ag counter inactive | m5-HT2A ag conf inactive
CC(C)C[C@H]1C(=O)N2CCC[C@H]2[C@]2(O)O[C@](NC(=O)C3C=C4c5cccc6[nH]c(Br)c(c56)C[C@H]4N(C)C3)(C(C)C)C(=O)N12 (some centres undefined)	m5-HT2A agonist 48 | MOR ag counter inactive | m5-HT2A ag conf 174
COc1ccc(CCNC(=O)CSc2nc(=O)[nH]c3c2CCC3)cc1OC	none
CC(=O)Nc1ccc(S(=O)(=O)N2CCN(C(=O)Cc3ccccc3)CC2)cc1	m5-HT2A agonist 17.0 | MOR ag counter inactive | m5-HT2A ag conf inactive
C(=CCSc1ccccn1)CSc1ccccn1	none (no result: AI-2 QS modul, TbMetRS inhib, AHR activator, bovine MsrA act, m5-HT2A agonist)
Cc1ccc(OCCNC(=O)[C@H]2O[C@@H](n3ccc(=O)[nH]c3=O)[C@H](O)[C@@H]2O)cc1C	m5-HT2A agonist 43 (no result: AI-2 QS modul, AHR activator) | MOR ag counter inactive | m5-HT2A ag conf inactive
CNc1ccc(-c2cccc(C#N)c2)cn1	none (no result: AI-2 QS modul, AHR activator)
COc1ccc(Cc2c(O)nc(SCC(C)C)[nH]c2=O)cc1	m5-HT2A agonist 14.5 | MOR ag counter inactive | m5-HT2A ag conf inactive
Cc1cccc(N2CCN(c3ccc4cc(S(=O)(=O)N5CCCCC5)ccc4n3)CC2)c1C	none
CCOC(=O)N1CCC(NC(=O)c2ccc3c(Cl)c4c(nc3c2)CCCC4)CC1	m5-HT2A agonist 17.7 (no result: AI-2 QS modul) | MOR ag counter inactive | m5-HT2A ag conf inactive
